Assay outcomes: PubChem, several laboratories
L929 necroptosis = blocks zVAD induced death of L929 cells. L929 zVAD necroptosis rescue, ATP luminescence, 24 h; with zVAD 60 µM. viability rescue, % at 10 µM. 0.38% of 220,000 active. AID 1377;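 active = activation, scaled between plate controls, above about 75%, limit read from the data; inactive = activation under that limit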;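 note: 0% = zVAD with DMSO and 100% = DMSO alone without zVAD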
Dynein cargo inh = dynein cargo transport inhibition; 3617.4 mouse cells, GR-EGFP nuclear translocation imaging; test concentration mostly 20 µM; stimulated with dexamethasone, 1 µM; active compounds read low; z-score, hits read low; 0.47% of 220,000 active; AID 1381;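 active = plate z-score of nuclear minus cytoplasmic receptor signal below a set negative limit, without overly bright fluorescence or cell loss, cut at about -3.5 in these data, passing the limit was not always enough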;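 note: z-score of nuclear minus cytoplasmic ring GR-EGFP intensity difference per well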
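Buffer or medium: tet-free medium with charcoal-stripped serum / Also added: dexamethasone agonist, 1.0 µM final, for 30 min / Timing: induction 48 h, compound 1 h, agonist 30 min / Measured by: high-content fluorescence imaging after fixation / Read-out: nuclear-to-cytoplasmic GR-EGFP distribution per well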
TNF death inh = inhibitors of TNF-alpha induced necroptosis in Jurkat FADD-/- cells; activation (protection from cell death), % at 10 µM; 0.068% of 220,000 active; Jurkat FADD-/- TNF necroptosis rescue, ATP luminescence, 24 h; 0 = TNF only, 100 = no-TNF cells; AID 463075;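 active = activation, meaning protection from cell death, of at least 50% relative to plate controls; inactive = activation below 50%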;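 note: necroptosis triggered by 40 ng/mL TNF-alpha added together with compound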
Furin inhibitor = inhibitors of human furin. purified furin, fluorogenic substrate cleavage. inhibition, % at 20 µM or 30 µM. 0.061% of 220,000 active; in the data active = inhibition above about 25%
Target sequence (P09958 108-714 limits assumed): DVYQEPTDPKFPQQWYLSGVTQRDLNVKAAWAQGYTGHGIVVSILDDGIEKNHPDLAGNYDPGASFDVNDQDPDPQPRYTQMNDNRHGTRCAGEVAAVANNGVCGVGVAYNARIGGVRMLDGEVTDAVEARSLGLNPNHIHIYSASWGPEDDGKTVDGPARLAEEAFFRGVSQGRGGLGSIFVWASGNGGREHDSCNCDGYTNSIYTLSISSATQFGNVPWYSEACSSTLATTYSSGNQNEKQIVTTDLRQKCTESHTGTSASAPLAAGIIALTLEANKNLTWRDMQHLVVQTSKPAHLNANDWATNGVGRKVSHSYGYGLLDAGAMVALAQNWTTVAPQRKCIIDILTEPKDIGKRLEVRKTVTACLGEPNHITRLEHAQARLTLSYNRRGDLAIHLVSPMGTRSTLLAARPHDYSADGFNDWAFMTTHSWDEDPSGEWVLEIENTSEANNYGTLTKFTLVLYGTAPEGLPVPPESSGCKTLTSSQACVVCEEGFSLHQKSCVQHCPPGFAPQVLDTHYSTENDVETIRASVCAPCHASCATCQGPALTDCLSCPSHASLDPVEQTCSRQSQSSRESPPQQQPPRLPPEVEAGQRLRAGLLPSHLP
Autophagy HCS = alters autophagy in cells. MEF GFP-LC3 puncta imaging; test concentration mostly 10 µM. calls only at 10 µM (by protocol). 0.98% of 190,000 active. AID 463193;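 active = percentage of spot-positive cells more than 3 SD above its plate mean, without a fluorescence outlier flag or 80% toxicity; inconclusive = no clear call, values can overlap the other calls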;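 note: spot-positive cell cutoff set from DMSO-treated cells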
HSV augment = HSV replication enhancement. AID 1956. 0.005% of 220,000 active. maximum fold increase. HSV replication augmentation in cells, fold increase; in the data active = maximum fold increase above about 1.5; inconclusive = no clear call, values can overlap the other calls; tested in PC3 cells
Dynein inh conf = dynein cargo transport inhibition, confirmation; shares compounds with Dynein cargo inh; 3617.4 GR-EGFP nuclear translocation imaging, dexamethasone-induced; calls only at 20 µM; 69% of 1,000 active;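 active = inhibition of receptor movement into the nucleus at or above a set limit in both runs, with normal cell brightness and cell count; inconclusive = limit reached in only one run, brightness and count normal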;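 note: dexamethasone at 1 µM final in well for 30 min; nuclear minus cytoplasmic GR-EGFP mean intensity difference in channel 2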
* hit, by the source's call; i = inactive; ? = inconclusive; nt = not tested or not shown; + = active, no number. In the library only some 1.8% were active in any assay of this set; here they are far more common.

SMILES	L929 necroptosis	Dynein cargo inh	TNF death inh	Furin inhibitor	Autophagy HCS	HSV augment	Dynein inh conf
O=C(CN(c1cccc(C(F)(F)F)c1)S(=O)(=O)c1ccc(Cl)c([N+](=O)[O-])c1)NCc1ccccc1Cl	0.5	-3.69*	0.0	-8.6	i	i	i
C/C(CCc1oc2c(Br)cc(Br)cc2c1-c1ccc(C)o1)=N\O	0.8	-4.06*	-2.1	-11.5	i	i	i
NC(=S)NNC(=O)c1cccc(Cl)c1	1.0	0.738	0.0	0.9	nt	i	nt
Cc1ccc([N+](=O)[O-])cc1NC(=S)NC(=O)c1cccs1	0.3	-0.326	2.1	-24.0	i	i	nt
Cc1cc(C)nc(SCc2ccc(C(=O)N/N=C/c3ccncc3)cc2)n1	1.6	0.29	-1.9	-3.4	i	i	nt
Cc1ccc(C(=O)/C=C\C(=O)c2ccc(C)cc2)cc1	1.1	-7.16*	-3.0	-13.5	+	i	+
O=[N+]([O-])c1ccc(O)c2ncccc12	7.2	-0.492	-24.9	20.6	i	i	nt
O=C(Nc1ccc(N2CCOCC2)c(Cl)c1)c1ccc([N+](=O)[O-])o1	62.6	-4.48*	-12.6	-8.6	i	i	+
O=C(/C=C/C=C/c1ccccc1)c1ccco1	-1.4	-4.33*	-17.7	-6.8	nt	i	i
CCOC(=O)/C(=C\c1cccnc1)C(=O)c1cc(C(C)=O)c(Nc2ccccc2)s1	5.2	-5.68*	-12.0	-17.1	+	i	+
COC(C/C=C/C(=O)COCc1ccccc1)OC	-0.2	-5.71*	-11.7	-25.2	nt	i	+
COc1ccc(NC(=O)Nc2nccs2)cc1	22.3	-0.685	-3.1	-19.8	i	i	nt
CCn1nc([N+](=O)[O-])c(C(C#N)c2nc3cc(C(F)(F)F)ccc3s2)c(Cl)c1=O (stereo not given)	0.0	-4.4*	-6.7	-8.1	i	i	+
COc1ccc(/C=N/Nc2nc(N3CCCCC3)nc(N3CCCCC3)n2)cc1[N+](=O)[O-]	1.9	-0.818	1.8	-5.8	i	i	nt
COc1ccc(CNc2cc(NCCCO)c([N+](=O)[O-])c3nonc23)cc1	1.1	-0.583	-2.9	-15.9	i	i	nt
CCN1CC=C2C(C#N)=C(N)C(C#N)(C#N)C(CCc3ccccc3)C2C1 (stereo not given)	-0.2	-7.47	-0.9	-17.3	+	?	i
O=C1NC(=Nc2ccccc2)SC1Cc1ccccc1 (stereo not given)	3.6	0.361	9.0	-30.1	i	i	nt
Cc1[nH]c2ccccc2c1/C=N/Nc1nncn1N	3.6	-0.299	-0.5	-13.2	i	i	nt
CCCCC1OC2(C)OC(=N)C1(C#N)C(C#N)(C#N)C2c1ccccc1 (stereo not given)	0.8	-4.47*	-0.9	-21.6	i	?	+
O=C(Nc1ccccc1)C1=C(c2ccccc2)S(=O)(=O)CCS1(=O)=O	70.2	-4.55*	-14.7	-34.5	i	i	i
O=C(CCl)N1N=C(c2ccco2)CC1c1cccs1 (stereo not given)	2.0	-4.3*	-12.3	-10.7	i	i	+
O=C(CCC(=O)Nc1ccc(Cl)cc1Cl)N/N=C/c1ccc([N+](=O)[O-])o1	15.1	-5.2*	-12.4	-19.7	i	i	+
CCCCCC(=O)N/N=C/c1ccc([N+](=O)[O-])o1	2.4	3.07e-05	-9.0	-2.8	i	i	nt
Cc1ccc(C2=NN(C(=O)CCl)C(c3cccs3)C2)o1 (stereo not given)	2.4	-4.1*	-14.2	-16.2	i	i	+
Cc1ccc(-c2nn3c(C)nnc3c3ccccc23)cc1S(=O)(=O)NCCO	2.8	2.82	-4.8	-0.5	i	i	nt
SMILES	L929 necroptosis	Dynein cargo inh	TNF death inh	Furin inhibitor	Autophagy HCS	HSV augment	Dynein inh conf
Cc1cc(C(=O)Cn2nc(C(=O)O)c3ccccc3c2=O)c(C)n1-c1ccccc1	1.0	-0.0345	-1.0	7.1	i	i	nt
CNCC(=O)N1CCN(c2ncc(C(F)(F)F)cc2Cl)CC1	0.7	-0.202	1.3	-25.8	i	i	nt
CCSC1=N/C(=C\c2ccc(OC)cc2)C(=O)N1	2.6	-0.914	1.7	-11.8	i	i	nt
O=C1C(Cl)=C(NS(=O)(=O)c2ccc([N+](=O)[O-])cc2)C(=O)c2ccccc21	-0.4	-3.88*	-6.3	-8.3	nt	i	+
CCOC(=O)C(=Cc1ccc(OCc2ccc([N+](=O)[O-])cc2)c(OC)c1)C(=O)OCC	0.4	-4.09*	-19.6	5.9	i	i	+
N/C(=C\C(=O)c1cc(Cl)ccc1O)C(Cl)(Cl)Cl	-0.2	-5.01*	-26.4	-15.7	nt	i	+
COC(=O)C1=C(C(=O)OC)[C@@H]2N(C)c3ccccc3[C@@]23C[C@@H](CO)N=C3N1	nt	nt	nt	nt	nt	i	nt
CCN(CCn1cccn1)Cc1ccccc1OCC(O)CN1CCc2ccccc2C1 (stereo not given)	-0.4	1.08	2.3	-9.8	i	i	nt
CC(=O)OCCCNc1cc(Sc2nc3ccccc3s2)c2nonc2c1[N+](=O)[O-]	13.2	-3.4	-26.8	-5.6	i	i	nt
CC(=O)N1CC=C2C(C#N)=C(N)C(C#N)(C#N)C(CCc3ccccc3)C2C1 (stereo not given)	0.0	1.12	-2.7	-8.4	i	i	nt
O=C(NC(=S)NCc1cccnc1)c1cccc2ccccc12	0.5	-0.113	0.5	-22.8	i	i	nt
COc1cc(SC)ccc1C(=O)OC(C)C(=O)NC1CCCC1 (stereo not given)	6.1	-0.329	0.9	-27.4	i	i	nt
CCc1sc(C(C2C(=O)CC(C)(C)CC2=O)C2C(=O)CC(C)(C)CC2=O)cc1[N+](=O)[O-]	1.4	-5.2*	-2.8	-15.1	i	i	i
CC1CCC2C(=O)N(c3ccc(Cc4ccncc4)cc3)C(=O)C2C1 (stereo not given)	-0.1	-0.0822	-1.0	-25.2	i	i	nt
COC(=O)c1cc(=O)n(Cc2ccco2)c(=Nc2ccc(F)c(Cl)c2)s1	-0.8	-3.88*	-9.0	-15.2	i	i	+
CCCC(=O)N1CCN(c2ccc(NC(=O)c3ccc([N+](=O)[O-])o3)cc2Cl)CC1	26.2	-4.73*	-7.1	-2.4	+	i	+
NC(=O)c1ccccc1Nc1nc(NCCO)nc(N2CCCC2)n1	nt	nt	nt	nt	nt	i	nt
O=c1c(C(c2nnnn2C2CCCCC2)N2CCCCC2)coc2ccc(Cl)cc12 (stereo not given)	-0.8	-3.98*	-10.7	-19.8	i	i	+
